A selection: hits, their analogues and other compounds. The true share with any hit is near 1.7%.
CaV13 ICDI inh – Disruptors of the CACNA1D IQ motif to Ca2+-dependent inactivation inhibitor domain association, primary screening, Förster resonance energy transfer in intact living … | inhibition, % at 12.3 µM | HEK cells, CFP/YFP FRET ICDI-IQ, plate reader, 10 min; percent FRET-ratio fall versus neutral wells | 340,000 tested, 0.098% active;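 active = mean replicate inhibition of at least 30% and at least 1% of replicates passing that level; inconclusive = only one of the two criteria is met; inactive = neither criterion is met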;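 note: 0% = median of the neutral control wells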
SR-BI HDL uptake – inhibitors of mouse SR-BI mediated HDL lipid uptake; Q61009; ldlA[mSR-BI] CHO cells, DiI-HDL uptake fluorescence, 3 h; inhibition, % at 12.5 µM; 320,000 tested, 0.96% active; AID 488896;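 active = mean replicate inhibition of at least 70% and a set share of replicates each scoring 70 or more; inconclusive = meets just one of the two criteria; inactive = fails both criteria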;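 note: 0% = median of neutral control wells and 100% = median of positive control wells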
Vif inh – HIV Vif inhibition; inhibition, % at 7.49 µM; 340,000 tested, 0.35% active; HEK293T cells, Vif self-association by quenched fluorescence, imaging, 24 h; in the data active = inhibition above about 50%, passing the limit was not always enough; inconclusive = no clear call, values can overlap the other calls; inactive = below about 31%
V-ATPase pH – regulators of yeast V-ATPase proton transport | S. cerevisiae, pHLuorin cytosolic pH fluorescence | response, % at 10 µM | 350,000 tested, 0.37% active | AID 504577; in the data active = response mostly above about 7.3%, no sharp cut-off; inactive = mostly below about 5.4%; note: actives read high
SR-BI DiI-HDL act – enhances SR-BI lipid uptake from DiI-HDL; CHO ldlA[mSR-BI] cells, DiI-HDL uptake fluorescence, 3 h; 100 = double the neutral-control signal; activation, % at 12.5 µM; 320,000 tested, 0.096% active;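 active = mean replicate activation of at least 60% and every replicate at or above 60%; inconclusive = mean or all-replicate condition met, but not both; inactive = mean below 60% and not all replicates reaching 60%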;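 note: 0% = median plate neutral-control signal and 100% = twice that signal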
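Assay system: CHO ldlA[mSR-BI] cells, LDL receptor-null, SR-BI overexpressing; medium: Ham's F12 with 0.5% BSA, HEPES 25 mM, pH 7.4; also added: DiI-HDL 10 µg/mL; timing: 3 h uptake period with compound, 37 °C; signal: DiI fluorescence, bottom read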
NTR1 agonist – NTR1 (human) agonism; P30989; NTR1-U2OS beta-arrestin-GFP spot imaging, agonist mode; activation, % at 20 µM; 330,000 tested, 0.17% active; AID 493036;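 active = activation at or above 40% of the spot to cytoplasm intensity ratio, with at least 20 cells analyzed; inconclusive = wells under 20 cells, flagged as cytotoxic or low count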;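 note: 0% = DMSO without peptide and 100% = 100 nM NTR1 peptide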
Target sequence (P30989 whole entry, looked up): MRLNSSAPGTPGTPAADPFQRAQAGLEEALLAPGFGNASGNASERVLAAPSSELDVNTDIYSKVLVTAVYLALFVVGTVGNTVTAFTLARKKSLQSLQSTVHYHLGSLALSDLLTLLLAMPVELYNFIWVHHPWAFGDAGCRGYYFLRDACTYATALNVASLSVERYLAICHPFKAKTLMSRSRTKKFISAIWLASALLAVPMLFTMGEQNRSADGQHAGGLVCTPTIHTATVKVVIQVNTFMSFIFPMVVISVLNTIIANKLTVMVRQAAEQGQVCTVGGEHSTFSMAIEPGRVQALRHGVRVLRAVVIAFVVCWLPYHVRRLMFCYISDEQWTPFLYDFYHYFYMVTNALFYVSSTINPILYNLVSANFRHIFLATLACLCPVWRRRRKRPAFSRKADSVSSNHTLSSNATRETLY
Active calls of the source: *; ? = inconclusive; / = not tested or not shown.

SMILES	CaV13 ICDI inh	SR-BI HDL uptake	Vif inh	V-ATPase pH	SR-BI DiI-HDL act	NTR1 agonist
Cc1ccc(-c2[nH]ncc2/C=N/n2c(COc3ccccc3C)nc3ccccc3c2=O)cc1	-4	-11	-17	2	11	5
O=C(NNC(=O)c1cc2ccccc2cc1O)Nc1ccc(Br)cc1	-11	8	/	-3	/	2
O=C(Nc1cccc(S(=O)(=O)NCc2ccco2)c1)c1cc(-c2ccc(F)cc2)nc2ccccc12	-2	74*	2	0	-74	2
Cc1ccc(C(=O)NNC(=O)c2cc3ccccc3cc2O)cc1	-5	123*	-3	-2	-123	-1
O=C(N/N=C/c1ccc([N+](=O)[O-])o1)c1cc(-c2ccc(-c3ccccc3)cc2)nc2ccccc12	-4	118*	6	1	-118	3
COc1cc(/C=C/C(=O)c2ccc(NS(=O)(=O)c3ccc(C)cc3)cc2)ccc1OC(F)F	-3	21	0	-1	-21	9
Cc1cccc2c(N=Nc3ccc(S(=O)(=O)Nc4ccc(Cl)cc4)cc3[N+](=O)[O-])c(O)[nH]c12	9	97*	-1	2	-97	2
COc1ccc(Br)cc1/C=N/NC(=O)CNC(=O)/C=C/c1ccccc1	/	63	-9	-2	-63	37
CCOc1cc(C=C(C#N)C#N)ccc1Oc1ccc([N+](=O)[O-])cn1	2	12	-2	3	-12	1
OCCNc1nc(Nc2ccccc2OC(F)(F)F)nc(N2CCCC2)n1	-5	28	17	20	-28	4
CC(C)NC(=O)c1nc2c(nnn2Cc2cccc(Cl)c2)c(=O)[nH]1	-3	-5	-1	0	5	1
Cc1ccc(-c2nc(CS(=O)CC(=O)NCc3ccccc3)c(C)o2)cc1 (stereo not given)	-3	3	-4	-6	-3	0
COc1cc(CCC(=O)Nc2ccc(Br)c(C(F)(F)F)c2)cc(OC)c1OC	-4	55	-14	-6	-55	4
COC(=O)c1cc(Cl)c(NC(=O)c2cc3ccccc3o2)cc1OC	/	50	63*	1	-50	2
Cc1cc(Cl)ccc1NC(=O)CCC(=O)N/N=C/c1cc([N+](=O)[O-])ccc1O	-6	-10	-1	1	10	2
CCC(C)C(=O)Nc1nc(C)c(-c2csc(Nc3ccc(Cl)cc3)n2)s1 (stereo not given)	-10	78*	0	0	-78	4
CCC1(c2ccc(Cl)cc2)NC(=O)N(Cc2ccc(C(=O)OC)cc2)C1=O (stereo not given)	-19	26	-4	13*	-26	7
Cc1cc(-c2ccccc2)nc(N/N=C/c2ccc([N+](=O)[O-])cc2)n1	-3	73*	7	0	-73	2
CC(=O)Nc1ccc(S(=O)(=O)N2CCCC2)cc1	-3	-22	-14	-2	22	-1
Nc1c(C(=O)Nc2nc3ccccc3s2)sc2nc(-c3cccs3)ccc12	/	?	154*	-49	-71	23
COc1ccc(N2CCC(CNC(=O)Nc3ccc(OC)cc3OC)C2)cc1 (stereo not given)	/	96*	-3	1	-96	0
CCOC(=O)C1CCCN(C(=O)c2cc(S(=O)(=O)N(C)C)ccc2N2CCCC2)C1 (stereo not given)	-15	-6	56*	-2	6	0
COc1ccc(C(=O)Nc2ccc(N3CCOCC3)cc2)cc1OC	/	8	/	-4	-8	0
CCOC(=O)c1ccc(S(=O)(=O)N2CCC(C(=O)O)CC2)cc1	-6	-69	11	1	69*	1
COc1ccc(NC(=O)Cn2c(=O)n(-c3ccc(CC(=O)NCc4ccco4)cc3)c(=O)c3ccccc32)cc1	-3	18	-3	0	-18	9
C[C@@H]1CN([C@H](C)CO)C(=O)c2cc(NC(=O)Nc3ccc(C(F)(F)F)cc3)ccc2O[C@H]1CN(C)S(=O)(=O)c1ccc(Cl)cc1	-3	-73	/	-2	73*	0
Cc1ccc(O)c(N=CC2=C(O)c3ccccc3C2=O)c1	-6	118*	/	3	-118	3
C[C@@H]1CN(C(=O)c2nc3ccc(Cl)cn3c2CN2CCc3sccc3C2)C[C@H](C)O1	-5	5	-1	13*	-5	-2
Nc1c(C(O)(C(F)(F)F)C(F)(F)F)cc(C(O)(C(F)(F)F)C(F)(F)F)c2ccccc12	/	-11	0	2	11	26
